This is an account of results in ChEMBL document CHEMBL4145676, “Mathematical and Structural Characterization of Strong Nonadditive Structure-Activity Relationship Caused by Protein Conformational Changes” (J Med Chem, 2018).

This test is described as follows: Inhibition of GST tagged PDE2 (unknown origin) assessed as reduction in FAM-cAMP hydrolysis pre-incubated for 5 mins before FAM-cAMP addition and measured after 30 mins by IMAP assay. More on the design: species or system Homo sapiens. The gist of the method:
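Compound added from 1 mM DMSO stock, 5 min at rt. FAM-cAMP then added at 200 nM final, 30 min at rt. Stopped with IMAP Tb binding reagent, 1 h at rt. Plate reader read-out gives pIC50, run in quadruplicate.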

Take `Cc1nc2ccc(C(=O)NCC(C)C)cc2n2c(-c3ccccc3Cl)nnc12`: the pIC50 (in general, the negative decadic logarithm of the IC50, by convention in mol/L) came to 9.52.
In the case of `Cc1nc2ccc(C(=O)NCC(C)C)cc2n2c(-c3cc(OC(C)(C)C)ccc3Cl)nnc12`, the pIC50 is 8.88.
Then `Cc1nc2ccc(C(=O)NCC(C)C)cc2n2c(-c3cc(OC(C)C)ccc3Cl)nnc12`, with 8.93; and `Cc1nc2ccc(C(=O)NCC(C)C)cc2n2c(-c3cc(OCC(C)C)ccc3Cl)nnc12`, with 9.29.
Then `Cc1nc2ccc(C(=O)NC(C)C)cc2n2c(-c3cc(OCC(C)C)ccc3Cl)nnc12`, with 9.46.
The figure for `Cc1nc2ccc(C(=O)NC(C)C)cc2n2c(-c3cc(F)ccc3Cl)nnc12` is 9.17; for `COc1ccc(Cl)c(-c2nnc3c(C)nc4ccc(C(=O)NCC(C)C)cc4n23)c1` it is 9.42; for `COc1ccc(Cl)c(-c2nnc3c(C)nc4ccc(C(=O)NC(C)C)cc4n23)c1` it is 8.96.
Consider `Cc1nc2ccc(C(=O)NC34CC5CC(CC(C5)C3)C4)cc2n2c(-c3ccccc3Cl)nnc12`, for which the negative logarithm of the IC50 (pIC50) was 9.77.
The figure for `Cc1nc2ccc(C(=O)NC34CC5CC(CC(C5)C3)C4)cc2n2c(-c3cc(OC(C)(C)C)ccc3Cl)nnc12` is 7.58; for `Cc1nc2ccc(C(=O)NC34CC5CC(CC(C5)C3)C4)cc2n2c(-c3cc(OC(C)C)ccc3Cl)nnc12` it is 7.94.
On to `Cc1nc2ccc(C(=O)NC34CC5CC(CC(C5)C3)C4)cc2n2c(-c3cc(F)ccc3Cl)nnc12`, for which the negative-log IC50 (pIC50) is listed as 9.58.
The figure for `Cc1nc2ccc(C(=O)NC(C)(C)C)cc2n2c(-c3ccccc3Cl)nnc12` is 9.47; for `Cc1nc2ccc(C(=O)NC(C)C)cc2n2c(-c3cc(OC(C)(C)C)ccc3Cl)nnc12` it is 9.1.
Then `CNC(=O)c1ccc2nc(C)c3nnc(-c4cc(OC(C)(C)C)ccc4Cl)n3c2c1`, with 9.16; and `Cc1nc2ccc(C(=O)NC(C)C)cc2n2c(-c3cc(OC(C)C)ccc3Cl)nnc12`, with 8.99; and `CNC(=O)c1ccc2nc(C)c3nnc(-c4cc(OC(C)C)ccc4Cl)n3c2c1`, with 9.16.
The figure for `CNC(=O)c1ccc2nc(C)c3nnc(-c4cc(OCC(C)C)ccc4Cl)n3c2c1` is 9.61; for `Cc1nc2ccc(C(=O)NCC(C)C)cc2n2c(-c3cc(F)ccc3Cl)nnc12` it is 9.37; for `CNC(=O)c1ccc2nc(C)c3nnc(-c4ccccc4Cl)n3c2c1` it is 8.55.
For `CNC(=O)c1ccc2nc(C)c3nnc(-c4cc(OC)ccc4Cl)n3c2c1`, the pIC50 stood at 8.74.
Consider `CNC(=O)c1ccc2nc(C)c3nnc(-c4cc(F)ccc4Cl)n3c2c1`, for which the pIC50 is 8.69.
The figure for `Cc1nc2ccc(C(=O)NC(C)(C)C)cc2n2c(-c3cc(OCC(C)C)ccc3Cl)nnc12` is 8.75.
Take `COc1ccc(Cl)c(-c2nnc3c(C)nc4ccc(C(=O)NC(C)(C)C)cc4n23)c1`: the pIC50 is listed as 9.
For `Cc1nc2ccc(C(=O)NC(C)(C)C)cc2n2c(-c3cc(OC(C)C)ccc3Cl)nnc12`, the negative logarithm of the IC50 (pIC50) was 8.3.
Turning to `Cc1nc2ccc(C(=O)NC(C)(C)C)cc2n2c(-c3cc(F)ccc3Cl)nnc12`, the negative-log IC50 (pIC50) stood at 9.3.
For the molecule `Cc1nc2ccc(C(=O)NC(C)(C)C)cc2n2c(-c3cc(OC(C)(C)C)ccc3Cl)nnc12`, the pIC50 was found to be 8.35.
The figure for `Cc1nc2ccc(C(=O)NC34CC5CC(CC(C5)C3)C4)cc2n2c(-c3cc(OCC(C)C)ccc3Cl)nnc12` is 7.74; for `COc1ccc(Cl)c(-c2nnc3c(C)nc4ccc(C(=O)NC56CC7CC(CC(C7)C5)C6)cc4n23)c1` it is 9.49; for `Cc1nc2ccc(C(=O)NC(C)C)cc2n2c(-c3ccccc3Cl)nnc12` it is 9.57.
